{"data": "Experimental data gathered from unrelated publications", "CYP1A2": "Cytochrome P450 1A2 (CYP1A2, Homo sapiens, UniProt P05177)"}
{"Structure (SMILES)": "COC(=O)C1CCN(C(=O)c2cccc(NCc3cnc4nc(N)nc(N)c4n3)c2)CC1", "target or system": "CYP1A2", "test": "enzyme activity, inhibitor, luciferase", "setting": "10 µM", "endpoint": "inhibition", "value": "-15.2%"}
{"Structure (SMILES)": "CC(C)(C)c1ccc(O)c(CN(Cc2cc(C(C)(C)C)ccc2O)C2CCC(NC(N)=O)CC2)c1 (stereo not shown)", "test system": "male C57BL/6 mouse, brain", "setting": "intraperitoneal, 5 mg/kg, single dose", "endpoint": "Cmax", "value": "609 ng/g"}
{"Structure (SMILES)": "COc1cc(C(=O)NC2CCN(C)CC2)c(F)cc1Nc1ncc(C(F)(F)F)c(Oc2cccc3c2C(=O)N(C)C3)n1", "test system": "human, plasma", "setting": "oral, 10 mg, single dose, patients", "endpoint": "Vd/F", "value": "873 L"}
{"Structure (SMILES)": "O=S(=O)(NNc1nnc(Cl)c2ccccc12)c1ccc(F)cc1", "target or system": "Vero", "test": "cell growth or viability, MTT", "setting": "31.25 µg/mL", "endpoint": "viability", "value": "99.8%"}
{"Structure (SMILES)": "COC(=O)C1CCN(C(=O)c2ccc(NCc3cnc4nc(N)nc(N)c4n3)cn2)CC1", "target or system": "CYP1A2", "test": "enzyme activity, inhibitor, luciferase", "setting": "10 µM", "endpoint": "inhibition", "value": "-8.69%"}
{"Structure (SMILES)": "Cc1cc(Nc2cc(N3CCN(C)CC3)nc(/C=C/c3ccccc3)n2)n[nH]1", "test system": "human, plasma", "setting": "oral, 80 mg/m², multiple doses, patients", "endpoint": "Vd/F", "value": "748 L"}
{"Structure (SMILES)": "Cn1cnc2c1c(=O)n(CC(=O)Nc1c(Cl)cccc1Cl)c(=O)n2C", "target or system": "Vero", "test": "cell growth or viability, MTT", "setting": "1000 µg/mL", "endpoint": "viability", "value": "7.99%"}
{"Structure (SMILES)": "COc1ccc([C@@H]2CN(C(=O)[C@@H](O)CO)C[C@@]2(C)[C@@H](C)O)cc1OC1CN(c2ccc(C)cn2)C1", "test system": "human, plasma", "setting": "oral, 30 mg, single dose, healthy volunteers", "endpoint": "Vd/F", "value": "84.3 L"}
{"Structure (SMILES)": "CCNc1nc(Nc2ccc(F)c(Cl)c2)c2ccccc2n1", "target or system": "Vero", "test": "cell growth or viability, MTT", "setting": "31.25 µg/mL", "endpoint": "viability", "value": "100%"}
{"Structure (SMILES)": "COC(=O)C1CCN(C(=O)c2ccc(N(CCCO)Cc3cnc4nc(N)nc(N)c4n3)cc2)CC1", "target or system": "Cytochrome P450 3A4 (CYP3A4, Homo sapiens, UniProt P08684)", "test": "enzyme activity, inhibitor, luciferase", "setting": "10 µM", "endpoint": "inhibition", "value": "-2.09%"}
